Source: ChEMBL document CHEMBL4513216, “Probing the Open Global Health Chemical Diversity Library for Multistage-Active Starting Points for Next-Generation Antimalarials” (ACS Infect Dis, 2020)

Assay: Toxicity liver stage against HepG2, at 10uM
Assay type: cell-based
Parameters: test concentration 10 uM, cell line HepG2-A16-CD81EGFP
Conditions: human, HepG2-A16-CD81EGFP cells; read-out: INHIBITION
Procedure, shortened: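 Uninfected HepG2-A16-CD81EGFP cells, 3 × 10^3 per well, 1536-well, plated on prespotted compound at 10 μM final, parasite-free screening media added to match infected plates; puromycin 10 μM positive, DMSO 0.5% negative; run in parallel with 48 h PbLuc assay at 37 °C, 5% CO2; viability by CellTiter-Glo luminescence, normalized to controls.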

Structure (SMILES) | cytotoxicity at 10 µM [%]
OCCc1cc(CC2(NCc3ccncc3)COC2)no1 | -3.56
COc1cccc(CN2C[C@@H](F)[C@@H](OCc3nc4cnccc4[nH]3)C2)c1 | -1.72
CCc1c(C)sc2c1c(N)nc(=O)n2CCN(C)C | 3.85
Cc1nn(-c2ccc(C(=O)O)cc2)c2c1C(C(F)(F)F)SCC(=O)N2 (centres undefined) | -1.24
O=C(NCCc1ccccc1)NCC(O)c1cccs1 (centres undefined) | -11.9
COc1cccc2sc(N(C)CC(=O)NCc3nc(C)no3)nc12 | -1.53
O=S(=O)(c1ccccc1)N1C[C@@H]2CCN[C@@H]2C1 | 2.58
CCc1nc(-c2noc3ccc(C(=O)N(C)CCOC)cc23)co1 | -138
COCC1c2nnn(CC3CC3)c2CCN1C(=O)CS(C)(=O)=O (centres undefined) | -129
O=C(NCc1ccccc1)N1CCC2(CC(=O)N(c3ccccc3)C2)C1 (centres undefined) | 2.61
O=C(NCC1CCCO1)c1nc2c(s1)CCCN2CC1CC1 (centres undefined) | -0.843
O=C1CC[C@H]2[C@H](CCN2C(=O)c2ccc[nH]2)N1CCN1CCOCC1 | 3.3
NC(=O)CSc1nnc2n1N=CN(c1ccccc1F)C2 | -3.78
CCCc1cc(=O)[nH]c2nnc(SCC(=O)NCc3ccc(C)cc3)n12 | -15.7
O=C(NCC(Cc1cccc(F)c1)N1CCCC1=O)c1cnccn1 (centres undefined) | -5.06
CC(=O)N1CC[C@H]2OCC[C@@H](C(=O)N3CCCCO3)[C@@H]2C1 | -5.1
O=C(NCC1CC1)C1CN(C(=O)c2ccncc2)CC12CCOCC2 (centres undefined) | 0.381
COc1c(C(=O)NCC2CCCO2)nnn1Cc1ccccc1 (centres undefined) | 7.47
Cc1cccc(Nc2noc3c2CN(C(=O)c2ccn(C)n2)CC3)c1C | -0.61
COc1ccccc1N1CC(NC(=O)Cn2cc(C(C)C)nn2)CC1=O (centres undefined) | 11.5
Nc1nc(N)c2c(n1)OC1(CCN(Cc3nccs3)C1)C2 (centres undefined) | 0.861
O=C(NCc1ccc2c(c1)OCO2)[C@H]1C=CCN1c1ncccn1 | -4.52
CN(C)c1ccc(CC2CCCN(c3cnccn3)C2)nn1 (centres undefined) | 4.71
NC(=O)CN(CC(N)=O)Cc1cccc(Oc2ccccc2)c1 | -5.05
CCn1cnnc1CNC(=O)NC(c1ccccc1)C1CCCC1 (centres undefined) | 12
CCc1cc(NC(=O)N2CCC(Oc3cccnc3)C2)n(C)n1 (centres undefined) | 5.95
Cc1noc(C)c1NS(=O)(=O)c1cc(C(=O)O)cc(Cl)c1Cl | 6.14

Structure (SMILES) | cytotoxicity at 10 µM [%]
N#Cc1ccnc(N2CCN(CC(O)c3ccccc3Cl)CC2)c1 (centres undefined) | 1.7
Cc1nnc(C(C)NCC2(c3ccc(F)cc3)CCCCC2)o1 (centres undefined) | 2.39
CC1(NC(=O)Cc2csc(NC(=O)c3ccccc3)n2)CCS(=O)(=O)C1 (centres undefined) | 0.271
O=C(NCCCN1CCOCC1)c1cc(-c2ccccc2)[nH]n1 | -161
O=C(NCc1ccccc1F)NC1CCCN(c2ncccn2)C1 (centres undefined) | 7.81
O=C(NCc1nnc2n1CCC2)NCC1(c2cccc(F)c2)CC1 | -6.03
CCOC(=O)c1nc(CN2CCN(C(C)C(=O)NC3CC3)CC2)cs1 (centres undefined) | -2.52
NC(=O)CCS(=O)(=O)Cc1ccc(OCC(F)(F)F)cc1 | -4.16
CCS(=O)(=O)CC(=O)NC1(c2ccc(Cl)c(Cl)c2)CC1 | -2.6
O=C1NCCN1C1CCN(Cc2ccccn2)CC1 | 4.08
Cc1cnn(CC2CCCN2Cc2coc(-c3ccccc3)n2)c1 (centres undefined) | -5.26
CN(C)C(=O)NC1COC2(CCN(S(=O)(=O)c3ccccc3)CC2)C1 (centres undefined) | -88.5
O=C(O)C1(n2ccc(-c3ccco3)n2)CCN(Cc2ccsc2)CC1 | -129
CN1CCN(Cc2nnc(C3CCN(S(C)(=O)=O)CC3)n2C)CC1 | 4.67
Cn1cc(C(=O)N2CC[C@H](N3CCOCC3)[C@H](CCCO)C2)cn1 | -158
Cc1cc(C2CCC2)nc(N2CCC3(CCCN(C)C3=O)C2)n1 (centres undefined) | -6.62
Cc1nonc1C(=O)N1CC[C@@]2(O)CCN(C3CCCCC3)C[C@H]2C1 | -132
O=C(N1CCCC1)N1CCCC(c2nccn2Cc2ccncc2)C1 (centres undefined) | 8.2
Cc1ccc(C2(C(=O)N3CCC(n4cc(C(C)O)nn4)CC3)CC2)cc1 (centres undefined) | -2.26
COC(=O)c1ccc(OC)c(CN2CCN(CC(C)C)C(=O)C2C)c1 (centres undefined) | -20.3
Cc1onc(N)c1S(=O)(=O)N1CCCCC1C (centres undefined) | 12.4
CNc1ncccc1C(=O)N1CCc2c(nc(N)[nH]c2=O)C1 | 3.61
Cn1ncc2c(N3CCN(CCO)CC3)nc(C3CCCC3)nc21 | -4.07
O=C(O)[C@@H]1CN(CCOCCO)C[C@H]1c1ccccc1 | -2.33
N#Cc1ccc(C(=O)N2CCC3(CC2)C(=O)Nc2ccccc23)cn1 | 13.5
COc1c(C2CCCN2C(=O)c2cnc(C)cn2)c(C)nn1C (centres undefined) | 2.58
CC(=O)N(C)c1nc(CN2CCCC2Cn2nc(C)cc2C)cs1 (centres undefined) | -10.3

Structure (SMILES) | cytotoxicity at 10 µM [%]
Cc1nc(NC(=O)CCc2c(C)nc3cc(O)nn3c2C)sc1C | -13.5
COc1cc(CCC(=O)NC2CCN(C)CC2)ccc1OCC(F)(F)F | -8.82
Cc1ccc(C2=CCN(C(=O)C3CCN(C)C(=O)C3)CC2)cc1 (centres undefined) | -12.1
Cn1cc(C2CCCN2CCc2nc3ccccc3c(=O)[nH]2)cn1 (centres undefined) | -12.9
Cc1cc(C)c(CNC(=O)N2CCCC2c2ccccn2)c(=O)[nH]1 (centres undefined) | 1.17
CC(=O)N1CCN(C(=O)CN2CCCC2Cn2nc(C)cc2C)CC1 (centres undefined) | -12.2
O=C(NCCNc1ncccn1)N1CCN(c2nccs2)CC1 | -13.8
CC1COCCN1Cc1nc(-c2cccc(Br)c2)no1 (centres undefined) | -3.04
Cc1noc2ncc(C(=O)NCC3CCOC3)cc12 (centres undefined) | -1.47
Cn1ccnc1CN1CCN(CC(O)c2cccc(F)c2)CC1 (centres undefined) | 1.59
Cc1cccc(CC(=O)N2CCN(c3nccn3C)CC2)c1 | 8.68
COCCN1CC2(CCN(C(=O)c3ccno3)CC2)c2ccccc21 | 0.729
CCS(=O)(=O)N1C[C@@H](Oc2ccccn2)[C@H]2OCCC[C@H]21 | 5.08
CCS(=O)(=O)N1CCCC2(CCCN2Cc2cccc(Cl)c2)C1 (centres undefined) | -143
Cn1cnc2c(N3CCCC3)nc(C3CCN(CC4CC4)CC3)cc21 | -5.26
Cc1ccc(CN2C[C@@H](OCc3csc(C)n3)[C@H]3COC[C@H]32)s1 | -5.21
Cc1noc(C)c1CN1C[C@@H](OCc2ccccn2)[C@H]2OCCC[C@H]21 | -3.14
O[C@@H]1CCN(CC2CC2)[C@H]1Cc1ccccc1 | 3.57
c1cnc(NC[C@H]2OC[C@@H]3CCN(Cc4nccs4)C[C@@H]32)nc1 | -3.38
FC(F)(F)c1cccc(-c2c[nH]c(C3CCCN3)n2)c1 (centres undefined) | -3.25
O=C(NCc1cn2c(n1)CN(Cc1cccc(F)c1)CC2)C1CCC1 | 8.79
CCc1ccc(CN2Cc3nccn3CC(Cn3cncn3)C2)o1 (centres undefined) | -137
CO[C@H]1CN(C(=O)c2cccnc2)[C@@H]2CCCO[C@H]12 | 5
CN(Cc1ccco1)C[C@H]1OC[C@@H]2CCN(Cc3ccccn3)C[C@@H]21 | -3.22
COCCN1C(=O)CCC12CCC(NC(=O)c1cnccn1)CC2 (centres undefined) | -6.19
